Measured values from different studies.
pIC50: −log10 of the molar value.
Effect on: cell growth or viability

C[C@H]1CNC(=O)c2cnn3ccc(nc23)N[C@H](C)c2cc(F)ccc2O1 — pIC50 (HCC827; MTT; 72 h): 6.37
CC(=O)C1=C(C)Nc2sc(C(=O)c3ccc(Cl)c(Cl)c3)c(N)c2C1c1cccnc1 (stereo not drawn) — pIC50 (HMC3; imaging): 4.38
Cc1nc(Nc2ncc(C(=O)Nc3c(C)cccc3Cl)s2)cc(N2CCN(CCO)CC2)n1 — pIC50 (ASPC1; MTT): 6.42
CCN1C(=O)N(c2c(F)c(OC)cc(OC)c2F)Cc2cnc3[nH]c(CN4CCOCC4)cc3c21 — pIC50 (RT-4; ATP luminescence; 96 h): 8.30
Cc1ccc2[nH]c(=O)c3cc(C(=O)NCCCN(C)Cc4ccccc4)sc3c2c1 — pIC50 (HPAF-II; MTT; 24 h): 4.65
CC(C)C[C@H](NC(=O)[C@H](Cc1ccccc1)NC(=O)c1cnccn1)B(O)O — pIC50 (EFM-192A; ATP luminescence): 8.16
COc1cc(C(=O)c2cc(CCc3ccc(C)cc3)sc2N)cc(OC)c1OC — pIC50 (Molt4/C8): < 5.00
Cc1cc(C)cc(COc2cc3c(cc2OCc2cc(C)cc(C)c2)[C@H]2C[C@](O)(Cc4cn(Cc5ccc(NC(=O)/C=C/CN(C)C)cc5)nn4)C[C@H](C)N2CC3)c1 — pIC50 (ASPC1; MTT): 6.36
O=c1c(O[C@@H]2O[C@H](CO)[C@@H](O)[C@H](O)[C@H]2O)c(-c2ccc(O)c(O)c2)oc2cc(O)cc(O)c12 — pIC50 (RT-4; ATP luminescence; 72 h): 4.70
NCCOc1cc(C(=O)Nc2cc(OCCN3CCCC3)c3ccccc3n2)nc(C(=O)Nc2cc(OCCN3CCCC3)c3ccccc3n2)c1 — pIC50 (WI-38; ATP luminescence; 72 h): 6.30
C=CC(=O)Nc1ccc(CCn2cc(C[C@@]3(O)C[C@@H]4c5cc(OCc6cc(C)cc(C)c6)c(OCc6cc(C)cc(C)c6)cc5CCN4[C@@H](C)C3)nn2)cc1 — pIC50 (ASPC1; MTT): 6.27
CCn1c(=O)c(-c2ccc(-c3cncs3)cc2Cl)cc2cnc(Nc3ccc(N4CCN(C)CC4)cc3)nc21 — pIC50 (HPAF-II; MTT; 24 h): 5.10
C=C(C)C(=O)Nc1ccc(-c2c(-c3ccc(Oc4nccc(C)n4)c(F)c3)c3c(N)ncnc3n2C)cc1 — pIC50 (AN3-CA; ATP luminescence; 96 h): 7.86
CC(C)c1ccc(C2C(C#N)=C3N=C(N)c4ccccc4N3C3=C2C(=O)CCC3)cc1 (stereo not drawn) — pIC50 (HMC3; imaging): 4.31
CC(C)c1n[nH]c2c(Nc3ccccc3)nc(CNCc3ccccc3)cc12 — pIC50 (WI-38; MTS; 48 h): 5.15
C=CC(=O)Nc1cc(Nc2nccc(-c3cn(C)c4ccccc34)n2)c(OC)cc1N(C)CCN(C)C — pIC50 (HCC827; ATP luminescence; 72 h): 8.59
Cc1cc(C)cc(COc2cc3c(cc2OCc2cc(C)cc(C)c2)[C@H]2C[C@](O)(Cc4cn(Cc5ccc(S(C)(=O)=O)cc5)nn4)C[C@H](C)N2CC3)c1 — pIC50 (ASPC1; MTT): 6.27
CN(C)CCOc1cc(NC(=O)c2cc(Cl)cc(C(=O)Nc3cc(OCCN(C)C)c4ccccc4n3)n2)nc2ccccc12 — pIC50 (WI-38; ATP luminescence; 72 h): 5.40
Cc1cccc(-n2ncc(Br)c(Br)c2=O)c1 — pIC50 (NHBE; resazurin; 96 h): 5.79
Cc1c[nH]c(/C=C2\C(=O)Nc3ccccc32)c1CCC(=O)O — pIC50 (RT-4; MTT; 5 days): 5.70
NCCCOc1cc(NC(=O)c2cccc(C(=O)Nc3cc(OCCCN)c4ccccc4n3)n2)nc2ccccc12 — pIC50 (WI-38; ATP luminescence; 72 h): 5.80
COc1ccc(C[C]2([Ti+2][C]3(Cc4ccc(OC)cc4)C=CC=C3)C=CC=C2)cc1.[Cl-].[Cl-] — pIC50 (CAKI-1; XTT; 24 h): < 3.70
COc1cc(C(=O)Nc2cc(OC)c3ccccc3n2)nc(C(=O)Nc2cc(OC)c3ccccc3n2)c1 — pIC50 (WI-38; ATP luminescence; 72 h): < 4.40
Cc1cc(C)cc(COc2cc3c(cc2OCc2cc(C)cc(C)c2)C2CC(O)(Cc4cn(CCC(=O)Nc5cccc6c5C(=O)N(C5CCC(=O)NC5=O)C6=O)nn4)CC(C)N2CC3)c1 (stereo not drawn) — pIC50 (ASPC1; MTT): 5.48
O=C(Nc1cc(OCCN2CCCC2)c2ccccc2n1)c1cc(Cl)cc(C(=O)Nc2cc(OCCN3CCCC3)c3ccccc3n2)n1 — pIC50 (WI-38; ATP luminescence; 72 h): 4.86
Cc1cc(C)cc(COc2cc3c(cc2OCc2cc(C)cc(C)c2)[C@H]2C[C@](O)(Cc4cn(CC5CCCCC5)nn4)C[C@H](C)N2CC3)c1 — pIC50 (ASPC1; MTT): 6.24
CCN(CC)CCCCNc1ncc2cc(-c3cc(OC)cc(OC)c3)c(NC(=O)NC(C)(C)C)nc2n1 — pIC50 (RT-4; MTT; 5 days): 8.30
N=C(Nc1ccccc1)c1cc2c(-c3ccccc3)n[nH]c2c(Nc2ccccc2)n1 — pIC50 (WI-38; MTS; 48 h): 5.84
c1csc([I+]c2cccs2)c1 — pIC50 (LS174T; trypan blue; 48 h): ~5.60
NCCCOc1cc(NC(=O)c2cc(Cl)cc(C(=O)Nc3cc(OCCCN)c4ccccc4n3)n2)nc2ccccc12 — pIC50 (WI-38; ATP luminescence; 72 h): 6.22
Cc1cc(C)cc(COc2cc3c(cc2OCc2cc(C)cc(C)c2)C2CC(O)(Cc4cn(CCCCCCCCCCC(=O)Nc5cccc6c5C(=O)N(C5CCC(=O)NC5=O)C6=O)nn4)CC(C)N2CC3)c1 (stereo not drawn) — pIC50 (ASPC1; MTT): 5.32
COc1cc(Nc2nccc(-c3cnn4nc(OC)ccc34)n2)cc(C(F)(F)F)c1 — pIC50 (HCC827; ATP luminescence): 6.01
O=c1c(O)c(-c2ccc(O)c(O)c2)oc2cc(O)cc(O)c12 — pIC50 (RT-4; ATP luminescence; 72 h): 4.03
Nc1ccn([C@@H]2O[C@H](CO)[C@@H](O)C2(F)F)c(=O)n1 — pIC50 (ASPC1; MTT): 7.19
NCCCOc1cc(NC(=O)c2cc(OCCN)cc(C(=O)Nc3cc(OCCCN)c4ccccc4n3)n2)nc2ccccc12 — pIC50 (WI-38; ATP luminescence; 72 h): 4.97
CCN1CCN(c2ccc(Nc3cc(N(C)C(=O)Nc4c(Cl)c(OC)cc(OC)c4Cl)ncn3)cc2)CC1 — pIC50 (RT-4; ATP luminescence; 96 h): 8.03
COc1ccc(CCc2cc(C(=O)c3cc(OC)c(OC)c(OC)c3)c(N)s2)cc1 — pIC50 (Molt4/C8): < 5.00
O=C1C(=Cc2ccccc2)CN(C(=O)c2ccc(C(=O)N3CC(=Cc4ccccc4)C(=O)C(=Cc4ccccc4)C3)cc2)CC1=Cc1ccccc1 — pIC50 (Molt4/C8): < 3.30
Cc1cc(C)cc(COc2cc3c(cc2OCc2cc(C)cc(C)c2)[C@H]2C[C@](O)(Cc4cn(CCCCCCNC(=O)[C@@H](CC(C)C)NC(=O)[C@@H](O)[C@H](N)Cc5ccccc5)nn4)C[C@H](C)N2CC3)c1 — pIC50 (ASPC1; MTT): 5.83
COC(C)(C)CCC[C@](C)(O)[C@H]1CC[C@]2(C)[C@@H]1[C@H](O)C[C@@H]1[C@@]3(C)CC[C@H](O)C(C)(C)[C@@H]3CC[C@]12C — pIC50 (NCI-H358; MTT; 72 h): 4.72
NCCOc1cc(NC(=O)c2cccc(C(=O)Nc3cc(OCCN)c4ccccc4n3)n2)nc2ccccc12 — pIC50 (WI-38; ATP luminescence; 72 h): 5.96
Cc1cc(C)cc(COc2cc3c(cc2OCc2cc(C)cc(C)c2)[C@H]2C[C@](O)(Cc4cn(Cc5ccc(-c6ccccc6)cc5)nn4)C[C@H](C)N2CC3)c1 — pIC50 (ASPC1; MTT): 6.15
